Assay results from ChEMBL document CHEMBL1122134, “Antimalarials. 14. 5-(aryloxy)-4-methylprimaquine analogues. A highly effective series of blood and tissue schizonticidal agents” (1982).

How the values were obtained:
Mus musculus [1] = assay: Suppressive antimalarial activity against Plasmodium berghei in Rane mice (Mus musculus) test (five mice (Mus musculus)) 20 mg/kg (X 1); assay type: functional
Outline: (§1)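 Mice infected with Plasmodium berghei; five mice per dose. A single subcutaneous dose (mg/kg, ×1) was given 72 h after infection. Activity was scored as the increase in mean survival time over infected controls, with an increase of at least 100% counted as active. Cures are mice surviving at 60 days postinfection. Deaths attributed to the drug were scored as toxic.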

Mus musculus [2] = assay: Number of animals found toxic out of five mice (Mus musculus) infected with Plasmodium berghei at 640 mg/kg(X 1) subcutaneous administration
Mus musculus [3] = assay: Number of animals found toxic out of five mice (Mus musculus) infected with Plasmodium berghei at 320 mg/kg(X 1) subcutaneous administration
Mus musculus [4] = assay: Number of animals found toxic out of five mice (Mus musculus) infected with Plasmodium berghei at 160 mg/kg(X 1)subcutaneous administration
Plasmodium cynomolgi [5] = assay: Cures in sporozoite-induced Plasmodium cynomolgi infected Rhesus monkeys (Macaca mulatta) on 1.3 mg/kg/day peroral dose after 7 days, n=6; assay type: functional; details: route oral
Mus musculus [6] = assay: Suppressive antimalarial activity against Plasmodium berghei in Rane mice (Mus musculus) test (five mice (Mus musculus))80 mg/kg (X 1); assay type: functional; outline: as §1
Plasmodium cynomolgi [7] = assay: Cures in sporozoite-induced Plasmodium cynomolgi infected Rhesus monkeys (Macaca mulatta) on 1 mg/kg/day peroral dose after 7 days, n=2; assay type: functional; details: route oral
Mus musculus [8] = assay: Suppressive antimalarial activity against Plasmodium berghei in Rane mice (Mus musculus) test (five mice (Mus musculus)) at a dose of 160 mg/kg (X 1); assay type: functional; outline: as §1
Mus musculus [9] = assay: Suppressive antimalarial activity against Plasmodium berghei in Rane mice (Mus musculus) test (five mice (Mus musculus)) 40 mg/kg (X 1); assay type: functional; outline: as §1
Plasmodium cynomolgi [10] = assay: Cures in sporozoite-induced Plasmodium cynomolgi infected Rhesus monkeys (Macaca mulatta) on 0.316 mg/kg/day peroral dose after 7 days, n=2; assay type: functional; details: route oral
[11] = Molar primaquine Index value of compound was determined; assay type: functional
Plasmodium cynomolgi [12] = assay: Cures in sporozoite-induced Plasmodium cynomolgi infected Rhesus monkeys (Macaca mulatta) at 1 mg/kg/day (x 7) peroral dose; n=3; assay type: functional; details: route oral
Mus musculus [13] = assay: Suppressive antimalarial activity against Plasmodium berghei in Rane mice (Mus musculus) test (five mice (Mus musculus)) at a dose of 5 mg/kg(X 1)A-active; assay type: functional; outline: as §1
Mus musculus [14] = assay: Number of animals found toxic out of five mice (Mus musculus) infected with Plasmodium berghei at 320 mg/kg(X 1)subcutaneous administration
Mus musculus [15] = assay: Number of cures out of five mice (Mus musculus) infected with Plasmodium berghei at 20 mg/kg(X 1) subcutaneous administration
Mus musculus [16] = assay: Number of cures out of five mice (Mus musculus) infected with Plasmodium berghei at 160 mg/kg(X 1) subcutaneous administration
Mus musculus [17] = assay: Number of cures out of five mice (Mus musculus) infected with Plasmodium berghei at 640 mg/kg(X 1) subcutaneous administration
Mus musculus [18] = assay: Number of cures out of five mice (Mus musculus) infected with Plasmodium berghei at 10 mg/kg(X 1) subcutaneous administration
Mus musculus [19] = assay: Number of cures out of five mice (Mus musculus) infected with Plasmodium berghei at 80 mg/kg(X 1) subcutaneous administration
Mus musculus [20] = assay: Number of cures out of five mice (Mus musculus) infected with Plasmodium berghei at 40 mg/kg(X 1) subcutaneous administration
Mus musculus [21] = assay: Number of cures out of five mice (Mus musculus) infected with Plasmodium berghei at 320 mg/kg(X 1) subcutaneous administration
Mus musculus [22] = assay: Number of animals found toxic out of five mice (Mus musculus) infected with Plasmodium berghei at 640 mg/kg(X 1) subcutaneous administration; remark: listed apart in the source
Plasmodium cynomolgi [23] = assay: Cures in sporozoite-induced Plasmodium cynomolgi infected Rhesus monkeys (Macaca mulatta) on 0.1 mg/kg/day peroral dose after 7 days, n=3; assay type: functional; details: route oral
Mus musculus [24] = assay: Number of cures out of five mice (Mus musculus) infected with Plasmodium berghei at 5 mg/kg(X 1) subcutaneous administration
Plasmodium cynomolgi [25] = assay: Radical curative activity in sporozoite-induced Plasmodium cynomolgi infected Rhesus monkeys (Macaca mulatta) on 14 mg/kg/day peroral dose after 1 day; assay type: functional; details: route oral
Outline: (§2)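 Single oral dose (×1) in P. cynomolgi-infected rhesus monkeys, given alone or with chloroquine phosphate at 5 mg/kg of salt (×7). Drug was given in salt form but dose calculated as free base. Each animal scored as cure (C), suppressive failure (SF, blood not cleared) or relapse (R, tissues not cleared).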

Plasmodium cynomolgi [26] = assay: Radical curative activity in sporozoite-induced Plasmodium cynomolgi infected Rhesus monkeys (Macaca mulatta) after 3.5 mg/kg/day (x1) oral dose; assay type: functional; outline: as §2
Plasmodium cynomolgi [27] = assay: Radical curative activity in sporozoite-induced Plasmodium cynomolgi infected Rhesus monkeys (Macaca mulatta) on 1.75 mg/kg/day oral dose after 1 day; assay type: functional; outline: as §2
Plasmodium cynomolgi [28] = assay: Radical curative activity in sporozoite-induced Plasmodium cynomolgi infected Rhesus monkeys (Macaca mulatta) on 7 mg/kg/day peroral dose after 1 day; assay type: functional; details: route oral; outline: as §2
Mus musculus [29] = assay: Suppressive antimalarial activity against Plasmodium berghei in Rane mice (Mus musculus) test (five mice (Mus musculus)) at a dose of 5 mg/kg(X 1); assay type: functional; outline: as §1
Plasmodium cynomolgi [30] = assay: Cures in sporozoite-induced Plasmodium cynomolgi infected Rhesus monkeys (Macaca mulatta) on 0.1 mg/kg/day peroral dose after 7 days, n=2; assay type: functional; details: route oral
Mus musculus [31] = assay: Suppressive antimalarial activity against Plasmodium berghei in Rane mice (Mus musculus) test (five mice (Mus musculus)) 10 mg/kg(X 1); assay type: functional; outline: as §1
Plasmodium cynomolgi [32] = assay: Suppressive failures in sporozoite-induced Plasmodium cynomolgi infected Rhesus monkeys (Macaca mulatta) on 3.5 mg/kg/day peroral dose after 1 day; assay type: functional; details: route oral; outline: as §2
Plasmodium cynomolgi [33] = assay: Cures in sporozoite-induced Plasmodium cynomolgi infected Rhesus monkeys (Macaca mulatta) on 7 mg/kg/day peroral dose after 1 day; assay type: functional; details: route oral; outline: as §2
Plasmodium cynomolgi [34] = assay: Relapses in sporozoite-induced Plasmodium cynomolgi infected Rhesus monkeys (Macaca mulatta) on 0.4375 mg/kg/day peroral dose after 1 day; assay type: functional; details: route oral; outline: as §2
Plasmodium cynomolgi [35] = assay: Cures in sporozoite-induced Plasmodium cynomolgi infected Rhesus monkeys (Macaca mulatta) on 3.5 mg/kg/day peroral dose after 1 day; assay type: functional; details: route oral; outline: as §2
Mus musculus [36] = assay: Number of mice (Mus musculus) found toxic when infected with Plasmodium berghei at 640 mg/kg(X 1) subcutaneous administration
Plasmodium cynomolgi [37] = assay: Relapses in sporozoite-induced Plasmodium cynomolgi infected Rhesus monkeys (Macaca mulatta) on 0.875 mg/kg/day peroral dose after 1 day; assay type: functional; details: route oral; outline: as §2
Plasmodium cynomolgi [38] = assay: Cures in sporozoite-induced Plasmodium cynomolgi infected Rhesus monkeys (Macaca mulatta) on peroral 14 mg/kg/day (x 1) dose; assay type: functional; details: route oral; outline: as §2
Plasmodium cynomolgi [39] = assay: Suppressive failures in sporozoite-induced Plasmodium cynomolgi infected Rhesus monkeys (Macaca mulatta) on 0.875 mg/kg/day peroral dose after 1 day; assay type: functional; details: route oral; outline: as §2
Plasmodium cynomolgi [40] = assay: Suppressive failures in sporozoite-induced Plasmodium cynomolgi infected Rhesus monkeys (Macaca mulatta) on 1.75 mg/kg/day peroral dose after 1 day; assay type: functional; details: route oral; outline: as §2
Mus musculus [41] = assay: Mean survival time of mice (Mus musculus) infected with Plasmodium berghei at 5 mg/kg(X 1)subcutaneous administration

With `COc1cc(NC(C)CCCN)c2ncccc2c1.O=P(O)(O)O.O=P(O)(O)O` (stereo not given) [PRIMAQUINE PHOSPHATE] the MST (Mus musculus [1]) was 4, the Cures (Mus musculus [2]) was 5 and the “Toxic animals (out of 5)” value (Mus musculus [3]) was 5. It also gave a Cures (Mus musculus [4]) of 2, a Cures (Plasmodium cynomolgi [5]) of 6 and an MST (Mus musculus [6]) of 9.4. It also gave a Cures (Plasmodium cynomolgi [7]) of 1, an MST (Mus musculus [8]) of 10.8 and an MST (Mus musculus [9]) of 5. The Cures (Plasmodium cynomolgi [10]) was 0.
`COc1cc(NC(C)CCCN)c2nccc(C)c2c1Oc1ccc(F)cc1.O=P(O)(O)O` (stereo not given) showed a Molar primaquine Index [11] of 4.2, a Cures (Plasmodium cynomolgi [12]) of 3 and an MST (Mus musculus [13]) of 7. For the same compound, the Cures (Mus musculus [14]) was 1, the Cures (Mus musculus [15]) was 4 and the Cures (Mus musculus [16]) was 5. For the same compound, the Cures (Mus musculus [17]) was 3, the Cures (Mus musculus [18]) was 3 and the Cures (Mus musculus [19]) was 5. For the same compound, the Cures (Mus musculus [20]) was 5, the Cures (Mus musculus [21]) was 4 and the Cures (Mus musculus [22]) was 2. It also gave a Cures (Plasmodium cynomolgi [23]) of 0 and a Cures (Plasmodium cynomolgi [10]) of 2.
`COc1cc(NC(C)CCCN)c2nccc(C)c2c1Oc1ccc(Cl)c(Cl)c1.O=P(O)(O)O` (stereo not given) gave a Molar primaquine Index [11] of 1.3, a Cures (Plasmodium cynomolgi [12]) of 3 and a Cures (Mus musculus [15]) of 5. It also gave a Cures (Mus musculus [16]) of 5, a Cures (Mus musculus [17]) of 5 and a Cures (Mus musculus [18]) of 5. It also gave a Cures (Mus musculus [19]) of 5, a Cures (Mus musculus [20]) of 5 and a Cures (Mus musculus [21]) of 5. For the same compound, the Cures (Mus musculus [24]) was 4, the Cures (Plasmodium cynomolgi [23]) was 0 and the Cures (Plasmodium cynomolgi [10]) was 1.
Work on `COc1cc(NC(C)CCCN)c2ncccc2c1` (stereo not given) [PRIMAQUINE] yielded a Cures (Plasmodium cynomolgi [25]) of 2, a Cures (Plasmodium cynomolgi [26]) of 2 and an MST (Mus musculus [1]) of 2.2. For the same compound, the Cures (Mus musculus [2]) was 5, the “Toxic animals (out of 5)” value (Mus musculus [3]) was 5 and the Cures (Plasmodium cynomolgi [27]) was 2. It also gave an MST (Mus musculus [6]) of 6.4, a Cures (Plasmodium cynomolgi [28]) of 1 and an MST (Mus musculus [8]) of 7. The MST (Mus musculus [9]) was 4.2.
For `COc1ccc(Oc2c(OC)cc(NC(C)CCCN)c3nccc(C)c23)cc1.O=P(O)(O)O` (stereo not given), the MST (Mus musculus [29]) was 5.5, the Molar primaquine Index [11] was 4.3 and the Cures (Plasmodium cynomolgi [12]) was 3. The Cures (Mus musculus [15]) was 1, the Cures (Mus musculus [16]) was 5 and the Cures (Mus musculus [3]) was 0. It also gave a Cures (Mus musculus [17]) of 2, a Cures (Mus musculus [19]) of 5 and a Cures (Plasmodium cynomolgi [30]) of 0. The Cures (Mus musculus [20]) was 5, the Cures (Mus musculus [21]) was 5 and the MST (Mus musculus [31]) was 5.9. For the same compound, the Cures (Plasmodium cynomolgi [10]) was 2.
`COc1cc(NC(C)CCCN)c2nccc(C)c2c1Oc1cccc(C(F)(F)F)c1.O=C(O)CCC(=O)O` (stereo not given) gave a Suppressive failures (Plasmodium cynomolgi [32]) of 1, a Molar primaquine Index [11] of 4.8 and a Cures (Plasmodium cynomolgi [33]) of 2. The Cures (Mus musculus [15]) was 5, the Relapses (Plasmodium cynomolgi [34]) was 4 and the Cures (Plasmodium cynomolgi [35]) was 1. For the same compound, the Cures (Mus musculus [16]) was 5, the Cures (Mus musculus [36]) was 4 and the Relapses (Plasmodium cynomolgi [37]) was 1. The Cures (Plasmodium cynomolgi [38]) was 1, the Cures (Mus musculus [17]) was 1 and the Suppressive failures (Plasmodium cynomolgi [39]) was 3. For the same compound, the Cures (Mus musculus [18]) was 2, the Cures (Mus musculus [19]) was 5 and the Suppressive failures (Plasmodium cynomolgi [40]) was 4. The Cures (Plasmodium cynomolgi [30]) was 0, the Cures (Mus musculus [20]) was 5 and the Cures (Mus musculus [21]) was 5. For the same compound, the Cures (Plasmodium cynomolgi [7]) was 2, the MST (Mus musculus [41]) was 6.9 and the Cures (Plasmodium cynomolgi [10]) was 2.
For `COc1cc(NC(C)CCCN)c2nccc(C)c2c1Oc1ccc(Cl)cc1Cl.O=P(O)(O)O` (stereo not given), the MST (Mus musculus [29]) was 5, the Molar primaquine Index [11] was 1.3 and the Cures (Plasmodium cynomolgi [12]) was 3. The Cures (Mus musculus [15]) was 5, the Cures (Mus musculus [16]) was 5 and the Cures (Mus musculus [2]) was 2. For the same compound, the “Toxic animals (out of 5)” value (Mus musculus [3]) was 1, the Cures (Mus musculus [17]) was 3 and the Cures (Mus musculus [18]) was 1. It also gave a Cures (Mus musculus [19]) of 5, a Cures (Mus musculus [20]) of 5 and a Cures (Mus musculus [21]) of 4. The Cures (Plasmodium cynomolgi [23]) was 0 and the Cures (Plasmodium cynomolgi [10]) was 1.
`COc1cc(NC(C)CCCN)c2ncccc2c1` (stereo not given) showed a Molar primaquine Index [11] of 1.
